# According to ChEMBL document CHEMBL4257476, “Design, synthesis and biological evaluation of novel 5-hydroxy-2-methyl-4H-pyran-4-one derivatives as antiglioma agents” (Medchemcomm, 2018):
# Columns and labels:
# [1] = target: Isocitrate dehydrogenase [NADP] cytoplasmic (Homo sapiens, UniProt O75874, R132H); experiment: Inhibition of His-tagged recombinant human IDH1 R132H mutant expressed in Escherichia coli Rosetta (DE3) preincubated for 30 mins followed by NADPH/alpha-KG addition and measured after 1 hr
# Sequence of Isocitrate dehydrogenase [NADP] cytoplasmic (O75874 2-414 R132H limits assumed): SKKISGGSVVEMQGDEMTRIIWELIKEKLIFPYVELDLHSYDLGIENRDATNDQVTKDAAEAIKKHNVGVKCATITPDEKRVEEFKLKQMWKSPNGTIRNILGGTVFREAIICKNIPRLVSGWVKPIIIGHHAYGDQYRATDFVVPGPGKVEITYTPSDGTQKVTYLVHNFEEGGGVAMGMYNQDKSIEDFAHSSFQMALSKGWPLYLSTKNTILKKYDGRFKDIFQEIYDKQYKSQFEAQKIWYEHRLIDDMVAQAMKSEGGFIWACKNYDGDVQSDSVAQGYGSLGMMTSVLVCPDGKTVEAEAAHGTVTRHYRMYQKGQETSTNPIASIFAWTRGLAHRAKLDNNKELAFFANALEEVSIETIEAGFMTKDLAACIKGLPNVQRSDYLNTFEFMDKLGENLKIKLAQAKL
# How it was run: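 His-tagged mutant human IDH1 expressed from pET28a in E. coli Rosetta (DE3) with 1 mM IPTG, purified on Ni-NTA with imidazole step elution. Enzyme and compound preincubated 30 min at room temperature in 50 mM Tris, 200 mM NaCl, 5 mM β-mercaptoethanol, 2 mM MgSO4, 10% glycerol. MgCl2, NADPH and α-KG then added, 1 h at 37 °C; NADPH consumption read at 340 nm.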
# U-87 MG [2] = experiment: Antiproliferative activity against human U87 cells by MTT assay; assay type: functional, cell-based, U-87MG ATCC
# How it was run: (§1)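 MTT viability: cells grown in DMEM with 10% FBS, 2 mM L-glutamine and penicillin/streptomycin at 37 °C, 5% CO2. Seeded 5000/well for 12 h. Compound diluted 1000× from DMSO stock (final DMSO <0.1%). MTT conversion to formazan for 4 h, absorbance at 562 nm. 4 replicate wells per concentration, at least three runs.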
# HT-1080 [3] = experiment: Antiproliferative activity against human HT1080 cells by MTT assay; assay type: functional, cell-based; how it was run: as §1
# HT-1080 [4] = experiment: Inhibition of colony formation of human HT1080 cells at 0.5 uM after 8 days by Giemsa-Wright staining-based assay relative to control; assay type: functional; details: HT-1080, 192 h
# How it was run: (§2)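 Colony formation: 200 cells/well in 6-well plates, 2 mL medium, treated 8 days with DMSO control or compound. Cells then washed three times with cold PBS, fixed in 95% cold MeOH for 15 min, and stained with Giemsa-Wright. Colonies counted by eye at least three times.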
# U-87 MG [5] = experiment: Antimigratory activity in human U87 cells assessed as migration rate at 1 uM after 24 hrs by scratch assay (reference value: 17.5%); assay type: functional, U-87MG ATCC
# HT-1080 [6] = experiment: Antimigratory activity in human HT1080 cells assessed as scratch area at 1 uM after 12 hrs (reference value: 23.3%); assay type: functional
# U-87 MG [7] = experiment: Antimigratory activity in human U87 cells assessed as migration rate at 1 uM after 12 hrs by scratch assay (reference value: 51.3%); assay type: functional, U-87MG ATCC
# [8] = test system: Isocitrate dehydrogenase [NADP] cytoplasmic (Homo sapiens), O75874 [R132H]; experiment: Inhibition of IDH1 […] cells assessed as decrease in D-2HG levels at 1 uM after 48 hrs by HPLC-MS analysis relative to control; assay type: cell-based
# Sequence of Isocitrate dehydrogenase [NADP] cytoplasmic (Homo sapiens), O75874 [R132H] (O75874 whole entry R132H): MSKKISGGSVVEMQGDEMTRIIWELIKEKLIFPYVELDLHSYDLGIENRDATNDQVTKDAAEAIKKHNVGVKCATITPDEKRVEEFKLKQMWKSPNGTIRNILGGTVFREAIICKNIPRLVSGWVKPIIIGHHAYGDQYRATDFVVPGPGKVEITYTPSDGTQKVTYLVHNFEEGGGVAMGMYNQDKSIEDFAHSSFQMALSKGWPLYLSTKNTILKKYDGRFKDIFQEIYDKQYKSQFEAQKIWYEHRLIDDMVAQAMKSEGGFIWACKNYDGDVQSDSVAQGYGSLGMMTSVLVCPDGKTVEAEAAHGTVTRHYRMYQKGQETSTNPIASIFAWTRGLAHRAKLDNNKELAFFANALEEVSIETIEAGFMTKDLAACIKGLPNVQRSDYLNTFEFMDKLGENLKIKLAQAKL
# How it was run: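 HT1080 cells (1×10^5/well, 6-well plates) attached overnight in DMEM with 10% dialyzed FBS. Treated 48 h with rising compound concentrations in 2 mL medium. Quantified by SIM at 147 Da from peak area against an authentic D-2HG standard curve.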
# HT-1080 [9] = experiment: Antimigratory activity in human HT1080 cells assessed as scratch area at 1 uM after 6 hrs (reference value: 58.7%); assay type: functional
# U-87 MG [10] = experiment: Inhibition of colony formation of human U87 cells at 0.5 uM after 8 days by Giemsa-Wright staining-based assay relative to control; assay type: functional, U-87MG ATCC; details: 192 h; how it was run: as §2
# U-87 MG [11] = experiment: Inhibition of colony formation of human U87 cells after 8 days by Giemsa-Wright staining-based assay; assay type: functional, cell-based; details: U-87MG ATCC; how it was run: as §2
# HT-1080 [12] = experiment: Inhibition of colony formation of human HT1080 cells at 1 uM after 8 days by Giemsa-Wright staining-based assay relative to control; assay type: functional; details: HT-1080, 192 h; how it was run: as §2
# U-87 MG [13] = experiment: Inhibition of colony formation of human U87 cells at 1 uM after 8 days by Giemsa-Wright staining-based assay relative to control; assay type: functional, U-87MG ATCC; details: 192 h; how it was run: as §2
# HT-1080 [14] = experiment: Antimigratory activity in human HT1080 cells assessed as scratch area at 10 uM after 12 hrs (reference value: 23.3%); assay type: functional
# HT-1080 [15] = experiment: Antimigratory activity in human HT1080 cells assessed as scratch area at 10 uM after 6 hrs (reference value: 58.7%); assay type: functional
Compound,IC50 [1],IC50 (U-87 MG [2]),IC50 (HT-1080 [3]),also measured
Cc1cc(=O)c(O)c(Cc2ccccc2)o1,> 50 µM,> 50 µM,> 50 µM,
Cc1cc(=O)c(O)c(Cc2ccc(C(F)(F)F)cc2)o1,> 50 µM,> 50 µM,24.4 µM,
Cc1cc(=O)c(O)c(Cc2ccc(Cl)cc2)o1,> 50 µM,> 50 µM,> 50 µM,
Cc1cc(=O)c(O)c(Cc2ccc(OCc3ccccc3)cc2)o1,> 50 µM,> 50 µM,> 50 µM,
Cc1cc(=O)c(O)c(C(c2ccc(CCc3ccccc3)cc2)c2oc(C)cc(=O)c2O)o1,> 50 µM,27.2 µM,> 50 µM,
C=CCOc1ccc(C(c2oc(C)cc(=O)c2O)c2oc(C)cc(=O)c2O)cc1,> 50 µM,30.9 µM,28.3 µM,
Cc1cc(=O)c(O)c(C(c2ccc(OCc3ccc([N+](=O)[O-])cc3)cc2)c2oc(C)cc(=O)c2O)o1,> 50 µM,> 50 µM,3.06 µM,
Cc1cc(=O)c(O)c(Cc2ccc(F)cc2)o1,> 50 µM,> 50 µM,> 50 µM,

# Further lines, with some results ahead:
IC50 [1],IC50 (U-87 MG [2]),IC50 (HT-1080 [3]),Compound,also measured
> 50 µM,29.5 µM,26.6 µM,CCCOc1ccc(C(c2oc(C)cc(=O)c2O)c2oc(C)cc(=O)c2O)cc1,
23.1 µM,4.6 µM,1.43 µM,Cc1cc(=O)c(O)c(C(c2ccc(OCc3ccccc3)cc2)c2oc(C)cc(=O)c2O)o1,inhibition at 0.5 µM (HT-1080 [4]): 75%; Activity (U-87 MG [5]): 69.5%; Activity (HT-1080 [6]): 43.5%; Activity (U-87 MG [7]): 82.8%; inhibition [8]: 86.5%; Activity (HT-1080 [9]): 61%; inhibition at 0.5 µM (U-87 MG [10]): 11.3%; inhibition (U-87 MG [11]): Dose-dependent effect; inhibition at 1 µM (HT-1080 [12]): 99.5%; inhibition at 1 µM (U-87 MG [13]): 96.8%
0.08 µM,20.1 µM,,Cc1ccccc1C(C(=O)NC1CCCCC1)N(C(=O)Cn1ccnc1C)c1cccc(F)c1 (stereo not given),Activity (HT-1080 [14]): 56%; Activity (U-87 MG [5]): 51%; Activity (U-87 MG [7]): 84%; inhibition [8]: 86.9%; Activity (HT-1080 [15]): 70%
32 µM,5.2 µM,2.6 µM,COc1ccc(COc2ccc(C(c3oc(C)cc(=O)c3O)c3oc(C)cc(=O)c3O)cc2)cc1,
